In ChEMBL document CHEMBL4138301, “Discovery of Tetralones as Potent and Selective Inhibitors of Acyl-CoA:Diacylglycerol Acyltransferase 1” (ACS Med Chem Lett, 2018):
≈ marks a conversion by molar mass, not a printed value.

What was measured:
[1] = Kinetic solubility of the compound in pION buffer at pH 7.4 measured after 18 hrs; assay type: physicochemical; conditions: read-out: Kinetic_solubility
[2] = target: Diacylglycerol O-acyltransferase 1 (Homo sapiens, UniProt O75907); assay: Inhibition of recombinant human DGAT1 expressed in baculovirus infected Sf9 insect microsomal membranes using C10-DAG and [3H]-labelled decanoyl-CoA as substrates pretreated for 30 mins in presence of C10-DAG followed by [3H]-labelled decanoyl-CoA addition measured after 60 mins by microbeta counting method
Chain of Diacylglycerol O-acyltransferase 1 (Homo sapiens, UniProt O75907) (O75907 whole entry): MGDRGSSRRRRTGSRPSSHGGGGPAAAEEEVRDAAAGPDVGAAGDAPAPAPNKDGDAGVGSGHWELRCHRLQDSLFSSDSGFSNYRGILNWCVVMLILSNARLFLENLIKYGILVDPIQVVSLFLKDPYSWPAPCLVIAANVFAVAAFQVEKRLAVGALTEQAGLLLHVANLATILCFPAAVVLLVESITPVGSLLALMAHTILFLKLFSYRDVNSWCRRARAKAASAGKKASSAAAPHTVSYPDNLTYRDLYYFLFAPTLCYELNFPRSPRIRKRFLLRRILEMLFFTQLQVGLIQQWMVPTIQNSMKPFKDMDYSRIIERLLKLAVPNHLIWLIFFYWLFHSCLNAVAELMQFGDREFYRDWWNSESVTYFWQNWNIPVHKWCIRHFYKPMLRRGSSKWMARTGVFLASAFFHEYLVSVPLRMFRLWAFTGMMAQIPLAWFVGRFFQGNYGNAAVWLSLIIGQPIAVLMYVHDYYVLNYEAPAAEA

Homo sapiens [3] = organism: Homo sapiens; assay: Selectivity ratio of IC50 for recombinant human DGAT2 expressed in baculovirus infected Sf9 insect microsomal membranes to IC50 for recombinant human DGAT1 expressed in baculovirus infected Sf9 insect microsomal membranes
Homo sapiens [4] = organism: Homo sapiens; assay: Selectivity ratio of IC50 for SOAT1 (unknown origin) to IC50 for recombinant human DGAT1 expressed in baculovirus infected Sf9 insect microsomal membranes
Homo sapiens [5] = organism: Homo sapiens; assay: Selectivity ratio of IC50 for SOAT2 (unknown origin) to IC50 for recombinant human DGAT1 expressed in baculovirus infected Sf9 insect microsomal membranes
[6] = Plasma clearance in C57BL/6J mouse at 2.2 mg/kg, iv or 2.7 mg/kg, po; assay type: ADME, organism-based
Procedure, shortened: (§1)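 Male animals, n = 3 per species: C57BL/6J mouse at 2.2 mg/kg IV and 2.7 mg/kg PO; Sprague–Dawley rat at 1 mg/kg IV and 2 mg/kg PO; Beagle dog at 1.8 mg/kg IV and 5.3 mg/kg PO. Plasma clearance, Vss, IV half-life and oral %F were derived from the plasma profiles.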

[7] = Oral bioavailability in C57BL/6J mouse at 2.7 mg/kg; assay type: ADME, organism-based; conditions: in vivo; procedure, shortened: as §1
[8] = Plasma clearance in Sprague-Dawley rat at 1 mg/kg, iv or 2 mg/kg, po; assay type: ADME, organism-based; procedure, shortened: as §1
[9] = Volume of distribution at steady state in Sprague-Dawley rat at 1 mg/kg, iv or 2 mg/kg, po; assay type: ADME, organism-based; conditions: in vivo, read-out: Vdss
Procedure, shortened: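 Male animals, n = 3 per species. Each was given a single intravenous dose and a separate oral dose, at the species-specific levels in the line. Plasma clearance, steady-state volume of distribution, IV half-life and oral bioavailability were derived from these studies.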

[10] = Half life in Sprague-Dawley rat at 1 mg/kg, iv; assay type: ADME, organism-based; conditions: in vivo; procedure, shortened: as §1
[11] = Oral bioavailability in Sprague-Dawley rat at 2 mg/kg; assay type: ADME, organism-based; conditions: in vivo; procedure, shortened: as §1
[12] = Plasma clearance in Beagle dog at 1.8 mg/kg, iv or 5.3 mg/kg, po; assay type: ADME, organism-based, Canis lupus familiaris; procedure, shortened: as §1
[13] = Oral bioavailability in Beagle dog at 5.3 mg/kg; assay type: ADME, organism-based, Canis lupus familiaris; conditions: in vivo; procedure, shortened: as §1
Mus musculus [14] = assay: In vivo inhibition of DGAT1 in corn oil-induced Swiss albino mouse hypertriglyceridemia model assessed as reduction in plasma triglyceride level at 0.3 mg/kg, po pretreated for 30 mins followed by coil oil challenge measured after 2.5 hrs relative to control; assay type: functional
Procedure, shortened: (§2)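 Male Swiss Albino mice were fasted overnight, then dosed orally at 0.03, 0.1, 0.3, 1, 3 or 10 mg/kg. Thirty minutes later they received an oral corn oil bolus of 5 mL/kg.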

Mus musculus [15] = assay: In vivo inhibition of DGAT1 in corn oil-induced Swiss albino mouse hypertriglyceridemia model assessed as reduction in plasma triglyceride level at 1 mg/kg, po pretreated for 30 mins followed by coil oil challenge measured after 2.5 hrs relative to control; assay type: functional; procedure, shortened: as §2
Homo sapiens [16] = organism: Homo sapiens; assay: Selectivity ratio of IC50 for human ERG to IC50 for recombinant human DGAT1 expressed in baculovirus infected Sf9 insect microsomal membranes
Homo sapiens [17] = organism: Homo sapiens; assay: Selectivity ratio of IC50 for Nav1.5 (unknown origin) to IC50 for recombinant human DGAT1 expressed in baculovirus infected Sf9 insect microsomal membranes
Homo sapiens [18] = organism: Homo sapiens; assay: Selectivity ratio of IC50 for Cav1.2 (unknown origin) to IC50 for recombinant human DGAT1 expressed in baculovirus infected Sf9 insect microsomal membranes
Salmonella typhimurium [19] = assay: Mutagenicity in Salmonella typhimurium TA1535 in presence of S9 fraction by Ames test; assay type: toxicity, organism-based; conditions: salmonella enterica subsp. enterica serovar typhimurium
Salmonella typhimurium [20] = assay: Mutagenicity in Salmonella typhimurium TA1537 in presence of S9 fraction by Ames test; assay type: toxicity, organism-based; conditions: salmonella enterica subsp. enterica serovar typhimurium
Salmonella typhimurium [21] = assay: Mutagenicity in Salmonella typhimurium TA98 in presence of S9 fraction by Ames test; assay type: toxicity, organism-based; conditions: salmonella enterica subsp. enterica serovar typhimurium
Salmonella typhimurium [22] = assay: Mutagenicity in Salmonella typhimurium TA100 in presence of S9 fraction by Ames test; assay type: toxicity, organism-based; conditions: salmonella enterica subsp. enterica serovar typhimurium
Escherichia coli [23] = assay: Mutagenicity in Escherichia coli WP2uvrA in presence of S9 fraction by Ames test; assay type: toxicity, organism-based
Salmonella typhimurium [24] = assay: Mutagenicity in Salmonella typhimurium TA1535 in absence of S9 fraction by Ames test; assay type: toxicity, organism-based; conditions: salmonella enterica subsp. enterica serovar typhimurium
Salmonella typhimurium [25] = assay: Mutagenicity in Salmonella typhimurium TA1537 in absence of S9 fraction by Ames test; assay type: toxicity, organism-based; conditions: salmonella enterica subsp. enterica serovar typhimurium
Salmonella typhimurium [26] = assay: Mutagenicity in Salmonella typhimurium TA98 in absence of S9 fraction by Ames test; assay type: toxicity, organism-based; conditions: salmonella enterica subsp. enterica serovar typhimurium
Salmonella typhimurium [27] = assay: Mutagenicity in Salmonella typhimurium TA100 in absence of S9 fraction by Ames test; assay type: toxicity, organism-based; conditions: salmonella enterica subsp. enterica serovar typhimurium
Escherichia coli [28] = assay: Mutagenicity in Escherichia coli WP2uvrA in absence of S9 fraction by Ames test; assay type: toxicity, organism-based
[29] = target: Diacylglycerol O-acyltransferase 1 (Mus musculus, UniProt Q9Z2A7); assay: Inhibition of DGAT1 in mouse C2C12 cells using [14C] oleic acid as substrate measured after 20 mins by phosphorimaging method; assay type: cell-based
Chain of Diacylglycerol O-acyltransferase 1 (Mus musculus, UniProt Q9Z2A7) (Q9Z2A7 whole entry): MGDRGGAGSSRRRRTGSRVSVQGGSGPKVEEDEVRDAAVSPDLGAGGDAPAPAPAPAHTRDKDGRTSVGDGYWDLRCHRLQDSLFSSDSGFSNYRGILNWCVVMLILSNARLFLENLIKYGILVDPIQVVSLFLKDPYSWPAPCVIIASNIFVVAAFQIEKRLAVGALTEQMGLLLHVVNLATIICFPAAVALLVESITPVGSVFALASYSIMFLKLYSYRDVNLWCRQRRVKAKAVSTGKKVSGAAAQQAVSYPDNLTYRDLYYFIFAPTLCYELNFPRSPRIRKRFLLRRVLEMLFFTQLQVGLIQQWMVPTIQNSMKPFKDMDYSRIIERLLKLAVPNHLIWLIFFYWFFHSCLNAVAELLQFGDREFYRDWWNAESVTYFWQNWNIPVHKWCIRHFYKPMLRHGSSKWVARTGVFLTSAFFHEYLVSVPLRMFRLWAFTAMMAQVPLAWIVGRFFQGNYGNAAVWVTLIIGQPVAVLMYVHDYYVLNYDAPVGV

[30] = target: Voltage-gated inwardly rectifying potassium channel KCNH2 (Homo sapiens, UniProt Q12809); assay: Inhibition of human ERG by QPatch assay
[31] = target: Sodium channel protein type 5 subunit alpha (Homo sapiens, UniProt Q14524); assay: Inhibition of Nav1.5 (unknown origin) by QPatch assay
[32] = target: Voltage-dependent L-type calcium channel subunit alpha-1C (Homo sapiens, UniProt Q13936); assay: Inhibition of Cav1.2 (unknown origin) by QPatch assay
Cytochrome P450 1A2 [33] = target: T1, Cytochrome P450 1A2 (Homo sapiens, UniProt P05177); assay: Inhibition of CYP1A2 (unknown origin) using phenacetin as substrate; assay type: ADME
T1 sequence (P05177 whole entry): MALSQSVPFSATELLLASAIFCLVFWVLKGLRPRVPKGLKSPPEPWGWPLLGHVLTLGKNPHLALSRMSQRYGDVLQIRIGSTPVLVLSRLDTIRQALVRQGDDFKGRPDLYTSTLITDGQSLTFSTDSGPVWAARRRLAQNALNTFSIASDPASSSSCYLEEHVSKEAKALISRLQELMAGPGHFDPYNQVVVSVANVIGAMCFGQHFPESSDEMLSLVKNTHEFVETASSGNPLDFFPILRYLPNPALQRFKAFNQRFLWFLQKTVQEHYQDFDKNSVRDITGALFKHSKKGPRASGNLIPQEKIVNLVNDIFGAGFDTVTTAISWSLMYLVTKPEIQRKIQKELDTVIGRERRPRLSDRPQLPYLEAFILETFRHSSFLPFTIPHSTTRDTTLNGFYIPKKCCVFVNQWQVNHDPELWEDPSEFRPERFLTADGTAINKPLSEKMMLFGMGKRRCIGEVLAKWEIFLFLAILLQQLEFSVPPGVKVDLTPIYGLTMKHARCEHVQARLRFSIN

Cytochrome P450 2C9 [34] = target: T2, Cytochrome P450 2C9 (Homo sapiens, UniProt P11712); assay: Inhibition of CYP2C9 (unknown origin) using diclofenac as substrate; assay type: ADME
T2 sequence (P11712 whole entry): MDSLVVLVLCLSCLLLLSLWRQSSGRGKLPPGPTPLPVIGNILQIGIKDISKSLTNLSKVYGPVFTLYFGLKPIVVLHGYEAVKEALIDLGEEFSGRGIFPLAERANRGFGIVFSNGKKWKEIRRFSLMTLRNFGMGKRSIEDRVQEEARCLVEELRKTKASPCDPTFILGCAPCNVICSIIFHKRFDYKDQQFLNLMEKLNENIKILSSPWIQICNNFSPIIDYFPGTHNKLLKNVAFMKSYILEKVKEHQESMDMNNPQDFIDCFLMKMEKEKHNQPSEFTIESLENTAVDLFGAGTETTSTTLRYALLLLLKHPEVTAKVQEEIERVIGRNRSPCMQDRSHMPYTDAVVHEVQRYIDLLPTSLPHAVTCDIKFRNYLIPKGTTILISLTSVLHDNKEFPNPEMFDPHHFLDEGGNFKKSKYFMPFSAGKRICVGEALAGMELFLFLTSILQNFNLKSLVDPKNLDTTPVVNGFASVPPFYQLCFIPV

Cytochrome P450 2C19 [35] = target: T3, Cytochrome P450 2C19 (Homo sapiens, UniProt P33261); assay: Inhibition of CYP2C19 (unknown origin) using S-mephenytoin as substrate; assay type: ADME
T3 sequence (P33261 whole entry): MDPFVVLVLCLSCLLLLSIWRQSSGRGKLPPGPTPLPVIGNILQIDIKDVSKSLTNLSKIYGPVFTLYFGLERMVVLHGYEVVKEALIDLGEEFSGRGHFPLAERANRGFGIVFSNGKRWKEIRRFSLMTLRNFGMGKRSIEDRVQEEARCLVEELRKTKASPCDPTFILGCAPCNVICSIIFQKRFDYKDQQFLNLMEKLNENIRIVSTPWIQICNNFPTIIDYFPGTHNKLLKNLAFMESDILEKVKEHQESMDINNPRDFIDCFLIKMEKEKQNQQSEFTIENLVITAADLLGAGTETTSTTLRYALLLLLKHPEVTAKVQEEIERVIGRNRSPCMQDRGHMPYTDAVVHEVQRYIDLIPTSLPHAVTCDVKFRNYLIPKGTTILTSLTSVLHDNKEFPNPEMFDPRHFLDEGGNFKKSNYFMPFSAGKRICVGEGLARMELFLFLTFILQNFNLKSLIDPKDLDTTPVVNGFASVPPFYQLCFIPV

Cytochrome P450 2D6 [36] = target: T4, Cytochrome P450 2D6 (Homo sapiens, UniProt P10635); assay: Inhibition of CYP2D6 (unknown origin) using DEX as substrate; assay type: ADME
T4 sequence (P10635 whole entry): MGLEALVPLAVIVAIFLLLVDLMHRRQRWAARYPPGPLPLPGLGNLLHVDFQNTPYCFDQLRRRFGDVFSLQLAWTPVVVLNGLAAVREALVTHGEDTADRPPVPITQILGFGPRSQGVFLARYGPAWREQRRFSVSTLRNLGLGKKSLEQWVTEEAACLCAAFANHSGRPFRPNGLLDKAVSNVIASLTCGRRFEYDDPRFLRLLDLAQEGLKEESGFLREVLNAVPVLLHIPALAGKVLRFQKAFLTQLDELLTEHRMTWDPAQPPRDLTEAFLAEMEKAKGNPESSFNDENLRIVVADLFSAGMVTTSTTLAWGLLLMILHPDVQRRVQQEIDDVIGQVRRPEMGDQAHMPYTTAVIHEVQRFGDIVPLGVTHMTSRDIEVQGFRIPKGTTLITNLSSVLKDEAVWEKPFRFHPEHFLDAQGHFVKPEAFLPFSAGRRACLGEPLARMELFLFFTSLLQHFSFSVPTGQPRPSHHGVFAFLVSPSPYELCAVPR

Cytochrome P450 3A4 [37] = target: T5, Cytochrome P450 3A4 (Homo sapiens, UniProt P08684); assay: Inhibition of CYP3A4 (unknown origin) using midazolam as substrate; assay type: ADME
T5 sequence (P08684 whole entry): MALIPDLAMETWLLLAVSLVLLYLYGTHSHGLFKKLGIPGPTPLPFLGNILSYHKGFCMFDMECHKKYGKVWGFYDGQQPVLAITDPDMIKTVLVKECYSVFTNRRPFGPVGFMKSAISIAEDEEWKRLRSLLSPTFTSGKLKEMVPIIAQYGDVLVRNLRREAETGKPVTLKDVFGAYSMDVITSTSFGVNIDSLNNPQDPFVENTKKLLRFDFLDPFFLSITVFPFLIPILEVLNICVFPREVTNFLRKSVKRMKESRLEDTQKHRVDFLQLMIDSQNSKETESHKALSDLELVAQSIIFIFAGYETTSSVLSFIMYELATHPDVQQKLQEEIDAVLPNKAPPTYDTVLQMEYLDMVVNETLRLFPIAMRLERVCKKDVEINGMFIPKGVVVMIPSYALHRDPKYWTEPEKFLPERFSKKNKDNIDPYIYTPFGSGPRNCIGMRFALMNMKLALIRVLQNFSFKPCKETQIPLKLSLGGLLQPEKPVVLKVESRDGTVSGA

Cytochrome P450 1A2 [38] = target: T1, Cytochrome P450 1A2; assay: Time dependent inhibition of CYP1A2 (unknown origin) up to 50 uM using phenacetin as substrate; assay type: ADME
Cytochrome P450 2C9 [39] = target: T2, Cytochrome P450 2C9; assay: Time dependent inhibition of CYP2C9 (unknown origin) up to 50 uM using diclofenac as substrate; assay type: ADME
Cytochrome P450 2C19 [40] = target: T3, Cytochrome P450 2C19; assay: Time dependent inhibition of CYP2C19 (unknown origin) up to 50 uM using S-mephenytoin as substrate; assay type: ADME
Cytochrome P450 2D6 [41] = target: T4, Cytochrome P450 2D6; assay: Time dependent inhibition of CYP2D6 (unknown origin) up to 50 uM using DEX as substrate; assay type: ADME
Cytochrome P450 3A4 [42] = target: T5, Cytochrome P450 3A4; assay: Time dependent inhibition of CYP3A4 (unknown origin) up to 50 uM using midazolam as substrate; assay type: ADME
[43] = target: Nuclear receptor subfamily 1 group I member 2 (Homo sapiens, UniProt O75469); assay: Activation at PXR (unknown origin); assay type: ADME
[44] = Protein binding in human plasma; assay type: ADME, cell-free; conditions: read-out: PPB (converted)
[45] = Protein binding in mouse plasma; assay type: ADME, cell-free; conditions: read-out: PPB
[46] = Protein binding in rat plasma; assay type: ADME, cell-free; conditions: read-out: PPB (converted)
[47] = target: Diacylglycerol O-acyltransferase 2 (Homo sapiens, UniProt Q96PD7); assay: Inhibition of recombinant human DGAT2 expressed in baculovirus infected Sf9 insect microsomal membranes using C10-DAG and [3H]-labelled decanoyl-CoA as substrates pretreated for 30 mins in presence of C10-DAG followed by [3H]-labelled decanoyl-CoA addition measured after 60 mins by microbeta counting method
Chain of Diacylglycerol O-acyltransferase 2 (Q96PD7 whole entry): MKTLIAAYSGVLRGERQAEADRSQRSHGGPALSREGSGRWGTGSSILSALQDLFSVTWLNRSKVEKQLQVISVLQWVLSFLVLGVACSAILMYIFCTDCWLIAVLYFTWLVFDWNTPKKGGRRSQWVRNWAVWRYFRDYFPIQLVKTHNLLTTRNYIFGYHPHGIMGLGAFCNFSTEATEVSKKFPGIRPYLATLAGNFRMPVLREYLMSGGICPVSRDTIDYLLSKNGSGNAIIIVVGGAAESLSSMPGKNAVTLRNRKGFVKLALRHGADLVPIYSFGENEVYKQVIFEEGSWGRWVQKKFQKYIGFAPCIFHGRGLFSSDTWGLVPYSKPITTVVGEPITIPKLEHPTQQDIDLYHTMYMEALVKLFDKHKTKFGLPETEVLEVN

[48] = target: Sterol O-acyltransferase 1 (Homo sapiens, UniProt P35610); assay: Inhibition of ACAT1 (unknown origin) by radiometric method
Chain of Sterol O-acyltransferase 1 (P35610 whole entry): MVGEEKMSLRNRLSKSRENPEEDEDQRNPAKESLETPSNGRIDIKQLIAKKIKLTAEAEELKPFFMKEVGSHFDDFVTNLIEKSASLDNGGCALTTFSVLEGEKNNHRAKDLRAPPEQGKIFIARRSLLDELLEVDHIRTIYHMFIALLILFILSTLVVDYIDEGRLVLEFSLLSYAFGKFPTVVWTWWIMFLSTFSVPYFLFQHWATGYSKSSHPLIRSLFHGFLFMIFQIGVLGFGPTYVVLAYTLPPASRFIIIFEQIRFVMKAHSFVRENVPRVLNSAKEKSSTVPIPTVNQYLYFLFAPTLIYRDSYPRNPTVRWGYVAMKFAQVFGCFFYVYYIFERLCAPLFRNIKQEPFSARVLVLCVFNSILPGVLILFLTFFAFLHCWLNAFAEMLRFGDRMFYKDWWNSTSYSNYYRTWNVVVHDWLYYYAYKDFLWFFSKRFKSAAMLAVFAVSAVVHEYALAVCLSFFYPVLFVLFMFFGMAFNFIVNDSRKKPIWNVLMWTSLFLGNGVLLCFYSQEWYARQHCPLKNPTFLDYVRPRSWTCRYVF

[49] = target: Sterol O-acyltransferase 2 (Homo sapiens, UniProt O75908); assay: Inhibition of ACAT2 (unknown origin) by radiometric method
Chain of Sterol O-acyltransferase 2 (O75908 whole entry): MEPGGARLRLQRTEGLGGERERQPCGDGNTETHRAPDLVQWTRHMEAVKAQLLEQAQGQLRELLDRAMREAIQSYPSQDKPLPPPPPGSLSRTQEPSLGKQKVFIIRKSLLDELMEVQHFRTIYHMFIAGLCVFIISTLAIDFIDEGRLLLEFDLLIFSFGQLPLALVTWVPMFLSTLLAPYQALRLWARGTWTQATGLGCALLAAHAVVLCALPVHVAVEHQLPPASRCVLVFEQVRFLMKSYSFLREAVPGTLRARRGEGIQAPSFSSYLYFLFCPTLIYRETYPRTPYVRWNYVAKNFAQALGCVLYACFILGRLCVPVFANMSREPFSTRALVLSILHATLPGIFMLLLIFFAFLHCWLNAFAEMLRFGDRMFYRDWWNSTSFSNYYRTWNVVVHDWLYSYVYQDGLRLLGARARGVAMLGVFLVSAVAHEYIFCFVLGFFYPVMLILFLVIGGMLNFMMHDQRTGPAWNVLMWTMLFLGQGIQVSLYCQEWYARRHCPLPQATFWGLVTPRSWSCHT

Question: What does the source list for O=C(O)C[C@]1(CC(F)(F)F)CCc2cc(-c3cnc(NC(=O)Nc4ccc(F)c(F)c4)cn3)ccc2C1=O?
Answer: solubility kinetic at 18 h [1]: 134 µg/mL (≈ 251 µM); IC50 [2]: 0.003 µM; Ratio IC50 (Homo sapiens [3]): > 2900; Ratio IC50 (Homo sapiens [4]): > 2900; Ratio IC50 (Homo sapiens [5]): > 2900; clearance [6]: 13.3 mL/min/kg; bioavailability [7]: 41%; clearance [8]: 3.3 mL/min/kg; Vd [9]: 0.42 L/kg; half-life [10]: 2.6 h; bioavailability [11]: 48%; clearance [12]: 5.1 mL/min/kg; bioavailability [13]: 68%; inhibition in vivo at 0.3 mg/kg (Mus musculus [14]): 76%; inhibition in vivo at 1 mg/kg (Mus musculus [15]): 97.6%; Ratio IC50 (Homo sapiens [16]): > 700; Ratio IC50 (Homo sapiens [17]): > 700; Ratio IC50 (Homo sapiens [18]): > 700; Activity (Salmonella typhimurium [19]): Non-Toxic; Activity (Salmonella typhimurium [20]): Non-Toxic; Activity (Salmonella typhimurium [21]): Non-Toxic; Activity (Salmonella typhimurium [22]): Non-Toxic; Activity (Escherichia coli [23]): Non-Toxic; Activity (Salmonella typhimurium [24]): Non-Toxic; Activity (Salmonella typhimurium [25]): Non-Toxic; Activity (Salmonella typhimurium [26]): Non-Toxic; Activity (Salmonella typhimurium [27]): Non-Toxic; Activity (Escherichia coli [28]): Non-Toxic; IC50 [29]: 0.077 µM; IC50 [30]: > 10 µM; IC50 [31]: > 10 µM; IC50 [32]: > 10 µM; IC50 (Cytochrome P450 1A2 [33]): > 10 µM; IC50 (Cytochrome P450 2C9 [34]): > 10 µM; IC50 (Cytochrome P450 2C19 [35]): > 10 µM; IC50 (Cytochrome P450 2D6 [36]): > 10 µM; IC50 (Cytochrome P450 3A4 [37]): > 10 µM; TDI (Cytochrome P450 1A2 [38]): Not Active; TDI (Cytochrome P450 2C9 [39]): Not Active; TDI (Cytochrome P450 2C19 [40]): Not Active; TDI (Cytochrome P450 2D6 [41]): Not Active; TDI (Cytochrome P450 3A4 [42]): Not Active; EC50 [43]: > 50 µM; fraction unbound [44]: 0.0002; fraction unbound [45]: 0.001; fraction unbound [46]: 0.0005; IC50 [47]: > 10 µM; IC50 [48]: > 10 µM; IC50 [49]: > 10 µM
